This series relates to Rattus norvegicus. Description: Biodistribution in liver of Iimmature female rat after 3 hour administration of 3 micro Ci (111 kBq) in the absence of 60 microg estradiol. The class given is ADME, organism-based. Particulars: in vivo. The procedure, abridged: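 Immature female Long Evans rats (21–24 days, 45–70 g), unanesthetized in retention cages, given 3 µCi (111 kBq) 125I-labeled steroid i.v. via lateral tail vein. Vehicle was ethanol diluted in saline containing 1% Tween-80, giving 9% ethanol final. The blocking group received 60 µg unlabeled estradiol co-injected. Rats were killed under ether by axillary bleeding, and tissues were KCl-washed and gamma-counted. Data are %ID/g, mean ± SE, n=3–5.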

Molecules are shown by their SMILES.

`C[C@]12CC[C@@H]3c4cc(F)c(O)cc4CC[C@H]3[C@@H]1CC[C@@]2(O)/C=C/I` showed an ID/g of 2.87%.

Values taken from ChEMBL document CHEMBL1126849, “Synthesis of A-ring fluorinated derivatives of (17 alpha,20E/Z)-[125I]iodovinylestradiols: effect on receptor binding and receptor-mediated target tissue uptake” (J Med Chem, 1993).
